Data: ChEMBL document CHEMBL3045436, “Synthesis and antiviral activities of antofine analogues with different C-6 substituent groups” (2013)

Tests used:
Format in all cases: functional
Tobacco mosaic virus [1] = test: Antiviral activity against Tobacco mosaic virus (TMV) in tobacco plant leaf assessed as curative effect at 100 ug/ml after 3 to 4 days
Summary of the method: (§1)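 Whole plants of N. tabacum var. Xanthi nc at the same leaf age. Whole leaves dip-inoculated with TMV (6.0 × 10−3 mg/mL), then washed with water and dried. Compound smeared on the left half-leaf, solvent on the right as control. Local lesions counted 3−4 days after inoculation, three replicates. Inhibition % calculated from mean lesion numbers versus control.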

Tobacco mosaic virus [2] = test: Antiviral activity against Tobacco mosaic virus (TMV) in tobacco plant leaf assessed as protection effect at 100 ug/ml after 3 to 4 days
Summary of the method: (§2)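 Compound smeared on the left half of growing N. tabacum var. Xanthi nc leaves of the same age, solvent on the right half as control. Leaves inoculated with TMV 12 h later. Local lesions counted 3−4 days after inoculation, three replicates. Inhibition % = (control − treated mean lesions)/control × 100.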

Tobacco mosaic virus [3] = test: Antiviral activity against Tobacco mosaic virus (TMV) in tobacco plant leaf assessed as inactivation effect at 500 ug/ml after 3 to 4 days
Summary of the method: (§3)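 TMV mixed with an equal volume of compound solution for 30 min. The mixture was inoculated on the left half of N. tabacum var. Xanthi nc leaves, and virus mixed with solvent on the right half as control. Local lesions recorded 3−4 days after inoculation, three replicates. Inhibition % calculated from mean lesion numbers versus control.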

Tobacco mosaic virus [4] = test: Antiviral activity against Tobacco mosaic virus (TMV) in tobacco leaf juice at 500 ug/ml after 72 hr by half-leaf method
Summary of the method: (§4)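 Detached leaf (half-leaf) assay in Nicotiana tabacum var. Xanthi nc, 5−6 growth stage. Whole leaf inoculated with TMV (5.88 × 10−2 μg/mL) by juice-leaf rubbing, then cut in half along the main vein. One half soaked 20 min in compound solution, the other in double-distilled water. Halves cultured 72 h at 25 °C. At least three replicates. Inhibition % = (control − treated mean local lesions)/control × 100.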

Tobacco mosaic virus [5] = test: Antiviral activity against Tobacco mosaic virus (TMV) in tobacco plant leaf assessed as inactivation effect at 100 ug/ml after 3 to 4 days; summary of the method: as §3
Tobacco mosaic virus [6] = test: Antiviral activity against Tobacco mosaic virus (TMV) in tobacco plant leaf assessed as protection effect at 500 ug/ml after 3 to 4 days; summary of the method: as §2
Tobacco mosaic virus [7] = test: Antiviral activity against Tobacco mosaic virus (TMV) in tobacco leaf juice at 100 ug/ml after 72 hr by half-leaf method; summary of the method: as §4
Tobacco mosaic virus [8] = test: Antiviral activity against Tobacco mosaic virus (TMV) in tobacco plant leaf assessed as curative effect at 500 ug/ml after 3 to 4 days; summary of the method: as §1

Compound	inhibition at 100 µg/mL (Tobacco mosaic virus [1]) [%]	inhibition at 100 µg/mL (Tobacco mosaic virus [2]) [%]	inhibition at 500 µg/mL (Tobacco mosaic virus [3]) [%]	inhibition at 500 µg/mL (Tobacco mosaic virus [4]) [%]	inhibition at 100 µg/mL (Tobacco mosaic virus [5]) [%]	inhibition at 500 µg/mL (Tobacco mosaic virus [6]) [%]	inhibition at 100 µg/mL (Tobacco mosaic virus [7]) [%]	inhibition at 500 µg/mL (Tobacco mosaic virus [8]) [%]
COc1cc2c3c(c4ccc(O)cc4c2cc1OC)CN1CCC[C@H]1C3	23.2	19.5	46.2	52.2	17.8	43.2	21.3	49.6
COc1cc2c3c(c4ccc(OCCO)cc4c2cc1OC)CN1CCC[C@@H]1C3	42.8	39.5	70.4	78.2	40.9	71.6	47.5	74.2
COc1cc2c3c(c4ccc(OCCO)cc4c2cc1OC)CN1CCC[C@H]1C3	18.6	10.5	40.5	43.9	12	42.3	10	44
COc1cc2c3c(c4ccc(OC(C)=O)cc4c2cc1OC)CN1CCC[C@H]1C3	22.4	16.2	58.5	68.7	19.3	54.2	30.6	59.4
CCOc1ccc2c3c(c4cc(OC)c(OC)cc4c2c1)C[C@H]1CCCN1C3	27.2	10.4	43.7	50	28.5	40.2	32.5	49.7
CCOc1ccc2c3c(c4cc(OC)c(OC)cc4c2c1)C[C@@H]1CCCN1C3	24.3	28.5	53.2	56.2	23	48	25.6	51.1
C#CCOc1ccc2c3c(c4cc(OC)c(OC)cc4c2c1)C[C@H]1CCCN1C3	36.1	39.7	52.8	61.2	38.9	58.6	43.7	59.3
C#CCOc1ccc2c3c(c4cc(OC)c(OC)cc4c2c1)C[C@@H]1CCCN1C3	45.5	40.9	70	75	42.4	71.6	48.6	74.9
COc1cc2c3c(c4ccc(OCC#N)cc4c2cc1OC)CN1CCC[C@@H]1C3	44.1	42.3	72.3	79.3	38.7	74.5	40	75.1
COc1cc2c3c(c4ccc(OCC#N)cc4c2cc1OC)CN1CCC[C@H]1C3	30.4	26.3	58.2	60	27.9	54.3	31.5	57.8
COc1cc2c3c(c4ccc(O)cc4c2cc1OC)CN1CCC[C@@H]1C3	42	35.4	65.3	70.5	33.5	60.4	40	72.4
COc1ccc2c3c(c4cc(OC)c(OC)cc4c2c1)C[C@H]1CCCN1C3 [(-)-ANTOFINE]	33.4	32.3	58	65.8	29.4	55.7	30.4	62.5
COc1ccc2c3c(c4cc(OC)c(OC)cc4c2c1)C[C@@H]1CCCN1C3 [HYPOESTESTATIN 1]	28.4	37.2	55.5	60.2	26.7	51.1	30.5	56.4
CNCC(=O)N[C@@H](CO)C(=O)N[C@H]1[C@H](O)[C@@H](O)[C@H](n2ccc(N)nc2=O)O[C@@H]1C(N)=O [NINGNANMYCIN]	23.1	38.4	54.2	69.3	25	57.9	26.8	58.7
